Measurements taken from ChEMBL document CHEMBL1155834, “Antimicrobial diterpenes from Trigonostemon chinensis” (2008).
Converted amounts (≈) assume the structure as drawn.

tested on: Nannizzia gypsea; assay: Antifungal activity against Microsporum gypseum after 48 hrs; format: functional; conditions: not given
Method in brief: (§1)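 Fungi grown in Sabouraud dextrose broth with compound at 37 °C for 48 h. MIC is the lowest concentration completely inhibiting visible growth.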

`C=CC1=C(C)C(=O)C=C2[C@]1(O)CC[C@H](C(=C)C)[C@@]2(C)CCC(=O)OC` [TRIGONOCHINENE B] and `C=CC1=C(C)C(=O)C=C2[C@@]1(O)CC[C@H](C(=C)C)[C@@]2(C)CCC(=O)OC` [TRIGONOCHINENE A] cannot be ordered by MIC: greater than 50 µg/mL for the first, greater than 50 µg/mL for the second.

Going from `COC(=O)C1=CC[C@@]23CC[C@@H]([C@@](C)(/C=C/C=C(\C)C(=O)O)OC2=O)[C@@]3(OC(C)=O)CC1` [PSEUDOLARIC ACID B] to `C=Cc1c(C)c(O)cc2c1CC[C@H](C(=C)C)[C@@]2(C)CCC(=O)OC`, the MIC rises from 12.5 µg/mL (≈ 28.9 µM) to 50 µg/mL (≈ 152 µM) (4-fold).

In the case of `C=Cc1c(C)c(O)cc2c1CC[C@H](C(=C)C)[C@@]2(C)CCC(=O)O`, the MIC is reported as greater than 50 µg/mL.

tested on: Shigella flexneri; assay: Antibacterial activity against Shigella flexneri after 18 hrs; format: functional; conditions: not given
Method in brief: (§2)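 Broth dilution in Mueller Hinton broth, compounds dissolved in DMSO. Cells incubated aerobically with compound at 37 °C for 18 h, with DMSO-only blank cultures. MIC is the lowest concentration giving complete inhibition of visible growth.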

`C=CC1=C(C)C(=O)C=C2[C@]1(O)CC[C@H](C(=C)C)[C@@]2(C)CCC(=O)OC` [TRIGONOCHINENE B] and `C=CC1=C(C)C(=O)C=C2[C@@]1(O)CC[C@H](C(=C)C)[C@@]2(C)CCC(=O)OC` [TRIGONOCHINENE A] cannot be ordered by MIC: greater than 50 µg/mL for the first, greater than 50 µg/mL for the second.

`C=Cc1c(C)c(O)cc2c1CC[C@H](C(=C)C)[C@@]2(C)CCC(=O)OC` and `C=Cc1c(C)c(O)cc2c1CC[C@H](C(=C)C)[C@@]2(C)CCC(=O)O` cannot be ordered by MIC: greater than 50 µg/mL for the first, greater than 50 µg/mL for the second.

tested on: Escherichia coli; assay: Antibacterial activity against Escherichia coli after 18 hrs; format: functional; conditions: not given; method in brief: as §2

`C=CC1=C(C)C(=O)C=C2[C@]1(O)CC[C@H](C(=C)C)[C@@]2(C)CCC(=O)OC` [TRIGONOCHINENE B] and `C=CC1=C(C)C(=O)C=C2[C@@]1(O)CC[C@H](C(=C)C)[C@@]2(C)CCC(=O)OC` [TRIGONOCHINENE A] cannot be ordered by MIC: greater than 50 µg/mL for the first, greater than 50 µg/mL for the second.

`C=Cc1c(C)c(O)cc2c1CC[C@H](C(=C)C)[C@@]2(C)CCC(=O)OC` and `C=Cc1c(C)c(O)cc2c1CC[C@H](C(=C)C)[C@@]2(C)CCC(=O)O` cannot be ordered by MIC: greater than 50 µg/mL for the first, greater than 50 µg/mL for the second.

tested on: Helicobacter pylori; assay: Antibacterial activity against metronidazole-resistant Helicobacter pylori ATCC 43504 after 96 hrs; format: functional; conditions: ATCC 43504, 96 h
Method in brief: (§3)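 Agar plates inoculated with H. pylori cells suspended in saline at 10^8 cfu/mL, incubated 37 °C for 96 h microaerobically (5% O2, 10% CO2, 85% N2) alongside blank and positive controls. Triplicate tests.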

First: C=CC1=C(C)C(=O)C=C2[C@]1(O)CC[C@H](C(=C)C)[C@@]2(C)CCC(=O)OC [TRIGONOCHINENE B]
Second: C=CC1=C(C)C(=O)C=C2[C@@]1(O)CC[C@H](C(=C)C)[C@@]2(C)CCC(=O)OC [TRIGONOCHINENE A]
The MIC of the first is 2-fold lower: 25 µg/mL (≈ 72.6 µM) for the first, 50 µg/mL (≈ 145 µM) for the second.

Compared with `C=Cc1c(C)c(O)cc2c1CC[C@H](C(=C)C)[C@@]2(C)CCC(=O)OC`, `C=Cc1c(C)c(O)cc2c1CC[C@H](C(=C)C)[C@@]2(C)CCC(=O)O` is higher in MIC: 50 µg/mL (≈ 152 µM) for the first, greater than 50 µg/mL for the second.

tested on: Staphylococcus epidermidis; assay: Antibacterial activity against Staphylococcus epidermidis ATCC 12228 after 18 hrs; format: functional; conditions: ATCC 12228, 18 h; method in brief: as §2

`C=CC1=C(C)C(=O)C=C2[C@]1(O)CC[C@H](C(=C)C)[C@@]2(C)CCC(=O)OC` [TRIGONOCHINENE B] and `C=CC1=C(C)C(=O)C=C2[C@@]1(O)CC[C@H](C(=C)C)[C@@]2(C)CCC(=O)OC` [TRIGONOCHINENE A] cannot be ordered by MIC: greater than 50 µg/mL for the first, greater than 50 µg/mL for the second.

First: C=Cc1c(C)c(O)cc2c1CC[C@H](C(=C)C)[C@@]2(C)CCC(=O)OC
Second: C=Cc1c(C)c(O)cc2c1CC[C@H](C(=C)C)[C@@]2(C)CCC(=O)O
The MIC of the first is lower: 6.25 µg/mL (≈ 19 µM) for the first, greater than 50 µg/mL for the second.

tested on: Helicobacter pylori; assay: Antibacterial activity against Helicobacter pylori SS1 after 96 hrs; format: functional; conditions: SS1, 96 h; method in brief: as §3

Compared with `C=CC1=C(C)C(=O)C=C2[C@]1(O)CC[C@H](C(=C)C)[C@@]2(C)CCC(=O)OC` [TRIGONOCHINENE B], `C=CC1=C(C)C(=O)C=C2[C@@]1(O)CC[C@H](C(=C)C)[C@@]2(C)CCC(=O)OC` [TRIGONOCHINENE A] is 2-fold higher in MIC: 12.5 µg/mL (≈ 36.3 µM) for the first, 25 µg/mL (≈ 72.6 µM) for the second.

`C=Cc1c(C)c(O)cc2c1CC[C@H](C(=C)C)[C@@]2(C)CCC(=O)OC` and `C=Cc1c(C)c(O)cc2c1CC[C@H](C(=C)C)[C@@]2(C)CCC(=O)O` are the same in MIC: 25 µg/mL (≈ 76.1 µM) for the first, 25 µg/mL (≈ 79.5 µM) for the second.

tested on: Staphylococcus aureus; assay: Antibacterial activity against Staphylococcus aureus ATCC 25923 after 18 hrs; format: functional; conditions: ATCC 25923, 18 h; method in brief: as §2

`C=CC1=C(C)C(=O)C=C2[C@]1(O)CC[C@H](C(=C)C)[C@@]2(C)CCC(=O)OC` [TRIGONOCHINENE B] and `C=CC1=C(C)C(=O)C=C2[C@@]1(O)CC[C@H](C(=C)C)[C@@]2(C)CCC(=O)OC` [TRIGONOCHINENE A] cannot be ordered by MIC: greater than 50 µg/mL for the first, greater than 50 µg/mL for the second.

First: C=Cc1c(C)c(O)cc2c1CC[C@H](C(=C)C)[C@@]2(C)CCC(=O)OC
Second: C=Cc1c(C)c(O)cc2c1CC[C@H](C(=C)C)[C@@]2(C)CCC(=O)O
The MIC of the first is lower: 12.5 µg/mL (≈ 38.1 µM) for the first, greater than 50 µg/mL for the second.

tested on: Bacillus subtilis; assay: Antibacterial activity against Bacillus subtilis CMCC 63501 after 18 hrs; format: functional; conditions: not given; method in brief: as §2

`C=CC1=C(C)C(=O)C=C2[C@]1(O)CC[C@H](C(=C)C)[C@@]2(C)CCC(=O)OC` [TRIGONOCHINENE B] and `C=CC1=C(C)C(=O)C=C2[C@@]1(O)CC[C@H](C(=C)C)[C@@]2(C)CCC(=O)OC` [TRIGONOCHINENE A] cannot be ordered by MIC: greater than 50 µg/mL for the first, greater than 50 µg/mL for the second.

Going from `C=Cc1c(C)c(O)cc2c1CC[C@H](C(=C)C)[C@@]2(C)CCC(=O)OC` to `C=Cc1c(C)c(O)cc2c1CC[C@H](C(=C)C)[C@@]2(C)CCC(=O)O`, the MIC rises from 3.12 µg/mL (≈ 9.5 µM) to greater than 50 µg/mL.

tested on: Candida albicans; assay: Antifungal activity against Candida albicans after 48 hrs; format: functional; conditions: not given; method in brief: as §1

`C=CC1=C(C)C(=O)C=C2[C@]1(O)CC[C@H](C(=C)C)[C@@]2(C)CCC(=O)OC` [TRIGONOCHINENE B] and `C=CC1=C(C)C(=O)C=C2[C@@]1(O)CC[C@H](C(=C)C)[C@@]2(C)CCC(=O)OC` [TRIGONOCHINENE A] cannot be ordered by MIC: greater than 50 µg/mL for the first, greater than 50 µg/mL for the second.

Compared with `COC(=O)C1=CC[C@@]23CC[C@@H]([C@@](C)(/C=C/C=C(\C)C(=O)O)OC2=O)[C@@]3(OC(C)=O)CC1` [PSEUDOLARIC ACID B], `C=Cc1c(C)c(O)cc2c1CC[C@H](C(=C)C)[C@@]2(C)CCC(=O)OC` is higher in MIC: 6.25 µg/mL (≈ 14.5 µM) for the first, greater than 50 µg/mL for the second.

`C=Cc1c(C)c(O)cc2c1CC[C@H](C(=C)C)[C@@]2(C)CCC(=O)O` gave an MIC greater than 50 µg/mL.

tested on: Pseudomonas aeruginosa; assay: Antibacterial activity against Pseudomonas aeruginosa after 18 hrs; format: functional; conditions: not given; method in brief: as §2

`C=CC1=C(C)C(=O)C=C2[C@]1(O)CC[C@H](C(=C)C)[C@@]2(C)CCC(=O)OC` [TRIGONOCHINENE B] and `C=CC1=C(C)C(=O)C=C2[C@@]1(O)CC[C@H](C(=C)C)[C@@]2(C)CCC(=O)OC` [TRIGONOCHINENE A] cannot be ordered by MIC: greater than 50 µg/mL for the first, greater than 50 µg/mL for the second.

`C=Cc1c(C)c(O)cc2c1CC[C@H](C(=C)C)[C@@]2(C)CCC(=O)OC` and `C=Cc1c(C)c(O)cc2c1CC[C@H](C(=C)C)[C@@]2(C)CCC(=O)O` cannot be ordered by MIC: greater than 50 µg/mL for the first, greater than 50 µg/mL for the second.

tested on: Micrococcus luteus; assay: Antibacterial activity against Micrococcus luteus ATCC 9341 after 18 hrs; format: functional; conditions: ATCC 9341, 18 h; method in brief: as §2

`C=CC1=C(C)C(=O)C=C2[C@]1(O)CC[C@H](C(=C)C)[C@@]2(C)CCC(=O)OC` [TRIGONOCHINENE B] and `C=CC1=C(C)C(=O)C=C2[C@@]1(O)CC[C@H](C(=C)C)[C@@]2(C)CCC(=O)OC` [TRIGONOCHINENE A] cannot be ordered by MIC: greater than 50 µg/mL for the first, greater than 50 µg/mL for the second.

First: C=Cc1c(C)c(O)cc2c1CC[C@H](C(=C)C)[C@@]2(C)CCC(=O)OC
Second: C=Cc1c(C)c(O)cc2c1CC[C@H](C(=C)C)[C@@]2(C)CCC(=O)O
The MIC of the first is lower: 6.25 µg/mL (≈ 19 µM) for the first, greater than 50 µg/mL for the second.
